Test results as given in ChEMBL document CHEMBL4020774, “Anti-influenza activity of monoterpene-containing substituted coumarins” (Bioorg Med Chem Lett, 2017).
Active and inactive are the calls of the source. The rule behind the calls is not given here.

Legend:
[1] = Cytotoxicity against MDCK cells after 48 hrs by MTT assay; assay type: cell-based, Canis lupus familiaris; conditions: dog
Summary of the method: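 Uninfected MDCK cells were exposed to three-fold compound dilutions in MEM for 48 h at 36°C, 5% CO2, then washed with PBS. MTT ([…] in PBS) was added for 1 h, and formazan was dissolved in DMSO.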

[2] = Antiviral activity against Influenza A virus (A/California/07/09(H1N1)) pdm09 infected in MDCK cells pretreated for 1 hr followed by viral infection incubated for 24 hrs measured after 48 hrs by hemagglutination test; assay type: functional, cell-based, Influenza A virus (A/California/07/2009(H1N1))
Summary of the method: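 MDCK cells preincubated with compound for 1 h at 36°C, each concentration in triplicate, then infected (moi 0.01) for 24 h at 36°C, 5% CO2. Supernatant virus titer was read by hemagglutination after 48 h culture in MDCK cells at 36°C.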

[3] = Selectivity index, ratio of CC50 for MDCK cells to IC50 for Influenza A virus (A/California/07/09(H1N1)) pdm09 infected in MDCK cells; assay type: toxicity, cell-based; conditions: dog; read-out: Ratio CC50/IC50
Influenza A virus [4] = experiment: Antiviral activity against Influenza A virus (A/Puerto Rico/8/34(H1N1)) infected in MDCK cells at 500 uM after 4 to 8 hrs post infection by MTT assay; assay type: functional, cell-based; conditions: A/Puerto Rico/8/1934(H1N1)
Summary of the method: (§1)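 Time-of-addition assay in MDCK cells. Virus was adsorbed at m.o.i. 10 for 1 h at 4°C, unbound virions were washed off with MEM, and cells were incubated for 8 h at 36°C, 5% CO2 (start = 0 h). Compound at 500 µM final in MEM was present during set windows between −2 and 8 hpi, then washed out. Titer after 8 h was read as TCID50 by MTT assay.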

Influenza A virus [5] = experiment: Antiviral activity against Influenza A virus (A/Puerto Rico/8/34(H1N1)) infected in MDCK cells at 500 uM at 1 to 2 hrs post infection by MTT assay; assay type: functional, cell-based; conditions: A/Puerto Rico/8/1934(H1N1); summary of the method: as §1

SMILES	CC50 at 48 h [1]	IC50 [2]	selectivity ratio [3]	Activity (Influenza A virus [4])	Activity (Influenza A virus [5])
CC(N)C12CC3CC(CC(C3)C1)C2 (stereo unspecified) [RIMANTADINE]	363 µM	41 µM	9		
Cc1cc(=O)oc2cc(OCC3=CC[C@@H]4C[C@H]3C4(C)C)ccc12	130 µM	10 µM	13		
CC1(C)[C@H]2CC=C(COc3ccc4ccc(=O)oc4c3)[C@@H]1C2	310 µM	> 101 µM	< 3		
CC1(C)[C@H]2CC=C(COc3ccc4c5c(c(=O)oc4c3)CCC5)[C@@H]1C2	982 µM	36 µM	28	inactive	Active
CC(C)=CCC/C(C)=C/COc1ccc2c(C)cc(=O)oc2c1	28 µM	> 10 µM	< 3		
CC1(C)[C@@H]2CC=C(COc3ccc4c5c(c(=O)oc4c3)CCCC5)[C@H]1C2	415 µM	149 µM	3		
CC(C)=CCC/C(C)=C/COc1ccc2c3c(c(=O)oc2c1)CCC3	> 888 µM	> 888 µM			
CC(C)=CCC/C(C)=C/COc1ccc2ccc(=O)oc2c1	7 µM	7 µM	1		
CC1(C)[C@H]2CC=C(COc3ccc4c5c(c(=O)oc4c3)CCCC5)[C@@H]1C2	857 µM	64 µM	13		
Cc1cc(=O)oc2cc(OCC3=CC[C@H]4C[C@@H]3C4(C)C)ccc12	30 µM	4 µM	9		
COc1cccc(COc2ccc3c(C)cc(=O)oc3c2)c1	> 1120 µM	1010 µM	> 1		
COc1cccc(COc2ccc3c4c(c(=O)oc3c2)CCCC4)c1	> 982 µM	> 982 µM			
CC1(C)[C@@H]2CC=C(COc3ccc4ccc(=O)oc4c3)[C@H]1C2	7 µM	> 10 µM	1		
CC1(C)[C@H]2CC=C(CCOc3ccc4c5c(c(=O)oc4c3)CCCC5)[C@@H]1C2	18 µM	3 µM	6		
COc1cccc(COc2ccc3ccc(=O)oc3c2)c1	> 1170 µM	> 1170 µM			
CC1(C)[C@H]2CC=C(CCOc3ccc4ccc(=O)oc4c3)[C@@H]1C2	10 µM	0.5 µM	20		
CC(C)=CCC/C(C)=C/COc1ccc2c3c(c(=O)oc2c1)CCCC3	100 µM	> 85 µM	1		
CC1(C)[C@H]2CC=C(CCOc3ccc4c5c(c(=O)oc4c3)CCC5)[C@@H]1C2	> 857 µM	21 µM	41		
CC1(C)[C@@H]2CC=C(COc3ccc4c5c(c(=O)oc4c3)CCC5)[C@H]1C2	133 µM	33 µM	4		
